The full list was thinned out, with hits kept by preference.
IDH1 R132H inh = blocks human IDH1 R132H reductase activity; O75874; diaphorase/resazurin fluorescence, 60 min; inhibition, % at 10 µM; 0.18% of 70,000 active; AID 624101; in the data active = inhibition above about 34%; inconclusive = no clear call, values can overlap the other calls; inactive = below about 11%;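 also: 0% = DMSO and 100% = no enzyme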
GASC1 inh = KDM4C (human) demethylase inhibition; Q9H3R0; GST-KDM4C 2-372, H3K9me3 peptide, LANCE TR-FRET; inhibition, % at 12.5 µM; 0.15% of 96,000 active; AID 720574;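 active = mean replicate inhibition above about 25%, with at least 55% of replicates also reaching it, limit read from the data, passing the limit was not always enough; inconclusive = only one of those two conditions met; inactive = neither condition met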
Target sequence (Q9H3R0 2-372 limits assumed): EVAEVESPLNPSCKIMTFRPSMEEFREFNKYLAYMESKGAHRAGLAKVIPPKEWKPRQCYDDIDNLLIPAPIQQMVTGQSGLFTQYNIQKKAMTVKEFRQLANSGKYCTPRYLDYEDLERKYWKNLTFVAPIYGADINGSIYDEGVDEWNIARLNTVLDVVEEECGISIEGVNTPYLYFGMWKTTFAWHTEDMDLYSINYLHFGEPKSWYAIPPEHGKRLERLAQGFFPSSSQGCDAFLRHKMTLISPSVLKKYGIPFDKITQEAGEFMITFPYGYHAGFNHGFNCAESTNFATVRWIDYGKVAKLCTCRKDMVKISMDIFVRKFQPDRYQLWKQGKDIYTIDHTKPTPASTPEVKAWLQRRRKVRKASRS
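Material: GST-tagged GASC-1 (JMJD2C) catalytic fragment, aa 2-372. Input: enzyme final amount 10 nM. Medium: HEPES buffer, pH 7.5, plus ascorbate. Reagent: H3K9me3 peptide substrate, Fe(II), 2-oxoglutarate. Doses: single dose. Times: reaction 30 min RT, detection step 1 h RT. Measured by: LANCE TR-FRET. Evaluation: Fall in 671/618 emission ratio as inhibition.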
T cruzi growth-1 = blocks T. cruzi growth in NIH3T3 culture | inhibition, % at 8.34 µM | T. cruzi beta-gal in NIH3T3, GalScreen luminescence, 90 h | 5.9% of 77,000 active | AID 624255;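 active = mean inhibition above about 93%, with at least 55% of replicates each passing it, limit read from the data, passing the limit was not always enough; inconclusive = only one of those two conditions holds; inactive = neither condition holds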
T cruzi growth-2 = blocks T. cruzi growth in NIH3T3 host cells. shares compounds with T cruzi growth-1. T. cruzi beta-gal in NIH3T3, GalScreen luminescence, 90 h. inhibition, % at 8.35 µM. 72% of 5,600 active;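 active = mean replicate inhibition above about 95% and at least 55% of replicates individually reaching it, limit read from the data; inconclusive = only one of the two criteria is met; inactive = neither criterion is met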
T cruzi growth-3 = blocks T. cruzi growth in NIH3T3 host cells; shares compounds with T cruzi growth-1; inhibition, % at 2.09 µM; AID 651740; 21% of 5,600 active; T. cruzi beta-gal in NIH3T3, GalScreen luminescence, 90 h;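 active = mean inhibition above about 95%, with at least 55% of replicates also reaching it, limit read from the data; inconclusive = meets just one of the two conditions; inactive = meets neither condition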;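 also: plate controls were neutral control median for no effect and positive control median for full effect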
NIH3T3 tox = kills mouse NIH/3T3 fibroblasts | NIH/3T3 viability, CellTiter-Glo ATP luminescence, 90 h | 14% of 5,600 active | shares compounds with T cruzi growth-1 | cytotoxicity (signal decrease), % at 8.35 µM;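 active = mean signal decrease across replicates above about 35% based on untreated-well scatter, with enough replicates individually passing, limit read from the data; inconclusive = no rule stated though some were filed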;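 also: 0% = median of neutral control wells and 100% = median of positive control wells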
NIH3T3 tox 2 = kills mouse NIH/3T3 fibroblasts. shares compounds with T cruzi growth-1. NIH/3T3 viability, CellTiter-Glo ATP luminescence, 90 h. inhibition, % at 24.9 µM. 56% of 5,600 active. AID 651744;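 active = mean loss of cell viability signal at or above a set limit, and enough replicates individually reaching it; inconclusive = meets only the mean limit or only the replicate share; inactive = meets neither condition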;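 also: 0% = median of neutral control wells and 100% = median of positive control wells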
* hit, by the source's call; u = inconclusive; x = no result shown.

SMILES	IDH1 R132H inh	GASC1 inh	T cruzi growth-1	T cruzi growth-2	T cruzi growth-3	NIH3T3 tox	NIH3T3 tox 2
CO[C@@H]1CN(C)C(=O)c2cc(NC(C)=O)ccc2OC[C@H](C)N(Cc2ccccc2C(=O)O)C[C@@H]1C	0	4	25	x	x	x	x
CC(C)NC(=O)N(C)C[C@H]1Oc2cc(C#Cc3ccccn3)ccc2S(=O)(=O)N([C@H](C)CO)C[C@H]1C	3	-1	111*	99*	46	4	40*
C[C@@H]1CN([C@H](C)CO)S(=O)(=O)c2ccc(-c3cncnc3)cc2O[C@H]1CN(C)Cc1cncnc1	0	0	29	x	x	x	x
CC(C)NC(=O)N1CC[C@@H]2[C@H]1c1cc(-c3ccc(F)cc3)ccc1N(C)[C@@H]2CO	x	0	108*	111*	85	-1	9
COc1ccccc1NC(=O)N[C@H]1CC[C@H](CCn2cc(-c3ccccc3)nn2)O[C@@H]1CO	0	0	29	x	x	x	x
COc1ccccc1S(=O)(=O)N1CC[C@@H]2[C@H]1c1cc(-c3ccccc3F)ccc1N[C@@H]2CO	x	-1	102*	97*	86	26	8
COc1ccccc1-c1cn(CC[C@H]2CC[C@H](NC(=O)NC(C)C)[C@H](CO)O2)nn1	u	u	24	x	x	x	x
O=C(C[C@H]1CC[C@@H]2[C@H](COC[C@H](O)CN2Cc2cccc(C(F)(F)F)c2)O1)NCc1ccccc1	x	1	37	x	x	x	x
COCC#Cc1ccc([C@H]2[C@@H](CO)N3CCCCN(S(=O)(=O)c4cccc(OC)c4)C[C@H]23)cc1	x	-1	92	x	x	x	x
O=S(=O)(c1ccccc1F)N1CCCCN2[C@@H](CO)[C@@H](c3ccc(-c4ccncc4)cc3)[C@@H]2C1	x	0	u	107*	35	30	27*
C[C@@H]1CCCCO[C@@H](CN(C)Cc2ccc(C(F)(F)F)cc2)[C@@H](C)CN([C@H](C)CO)C(=O)c2cc(NC(=O)Nc3ccc(F)cc3)ccc2O1	x	-1	102*	101*	72	11	25
CC(C)NC(=O)Nc1ccc2c(c1)CC(=O)N([C@H](C)CO)C[C@H](C)[C@@H](CN(C)C(=O)NC(C)C)O2	1	0	-1	x	x	x	x
O=C(Nc1ccc2c(c1)[C@@H]1C[C@H](CC(=O)N3CCCCC3)O[C@H](CO)[C@@H]1O2)C1CCOCC1	-1	-3	-42	x	x	x	x
CN(C)c1ccc2c(c1)[C@H]1C[C@@H](CC(=O)NCc3ccc(Oc4ccccc4)cc3)O[C@@H](CO)[C@H]1O2	-2	3	108*	48	22	3	17
CCOC(=O)c1c(NC(=O)CSc2nccc(C)n2)sc2c1CCCC2	0	x	x	x	x	x	x
C[C@@H]1CCCCO[C@@H](CN(C)CC2CC2)[C@H](C)CN([C@H](C)CO)C(=O)c2cc(NC(=O)Nc3ccc(F)cc3)ccc2O1	x	-3	83	x	x	x	x
CN(C)C(=O)C[C@H]1CC[C@H]2[C@@H](COC[C@@H](O)CN2S(=O)(=O)c2ccccc2)O1	x	0	x	x	x	x	x
CC1C=NC(S(=O)(=O)N2CC[C@@H]3[C@H]2c2cc(-c4ccccc4F)ccc2N(C)[C@H]3CO)=N1 (some centres undefined)	x	-1	70	x	x	x	x
C[C@@H]1CN([C@H](C)CO)S(=O)(=O)c2ccc(C3=CCCCC3)cc2O[C@H]1CN(C)S(=O)(=O)c1ccc(F)cc1	2	-1	122*	103*	82	42*	88*
N#Cc1c(NC(=O)Cn2ccc([N+](=O)[O-])n2)sc2c1CCC2	0	x	x	x	x	x	x
COc1ccc(C#Cc2ccc([C@H]3[C@H]4CN(C(=O)Nc5ccc(F)cc5)CCCCN4[C@H]3CO)cc2)cc1	x	-3	79	x	x	x	x
N#Cc1ccc(-c2ccc([C@@H]3[C@H](CO)N4CCCCN(C(=O)Nc5ccc(F)cc5)C[C@@H]34)cc2)cc1	x	-1	50	x	x	x	x
COc1ccc(S(=O)(=O)Nc2ccc3c(c2)C(=O)N([C@H](C)CO)C[C@H](C)[C@H](CN(C)C(=O)CCC(F)(F)F)OCCCC[C@@H](C)O3)cc1	0	-1	-18	x	x	x	x
COc1ccc(S(=O)(=O)Nc2ccc3c(c2)C(=O)N([C@@H](C)CO)C[C@H](C)[C@H](CN(C)S(=O)(=O)c2ccc(Cl)cc2)OCCCC[C@H](C)O3)cc1	0	0	u	108*	91	22	21
CCC(=O)Nc1ccc2c(c1)OC[C@@H](C)N(C(=O)Cc1cccnc1)C[C@H](C)[C@@H](OC)CN(C)C2=O	0	0	25	x	x	x	x
SMILES	IDH1 R132H inh	GASC1 inh	T cruzi growth-1	T cruzi growth-2	T cruzi growth-3	NIH3T3 tox	NIH3T3 tox 2
CS(=O)(=O)N1[C@H](C#N)[C@@H](c2ccc(C#CC3CC3)cc2)[C@@H]1CO	x	-7	107*	100*	46	12	-1
CN(C)C(=O)c1ccc(-c2ccc3c(c2)[C@H]2[C@H](CCN2C(=O)C2CC2)[C@H](CO)N3C)cc1	x	12	18	x	x	x	x
CCn1cc(C(=O)O)c(=O)c2cnc(N3CCNCC3)nc21	-1	x	x	x	x	x	x
COc1ccc(C(C)C)cc1S(=O)(=O)NCCN1CCOCC1	0	x	x	x	x	x	x
CCCN1[C@@H]2c3ccc(-c4cccnc4)c(=O)n3C[C@H]1[C@H](CO)[C@H]2C(=O)NC1CCC1	x	0	-9	x	x	x	x
C[C@H](CO)N1C[C@H](C)[C@H](CN(C)Cc2ccc(Oc3ccccc3)cc2)Oc2ccc(NC(=O)Nc3ccc4c(c3)OCO4)cc2C1=O	x	-2	110*	102*	7	-7	32*
CCCN(C)C[C@H]1Oc2cc(-c3ccccc3F)ccc2S(=O)(=O)N([C@H](C)CO)C[C@H]1C	0	-1	58	x	x	x	x
O=C(C[C@H]1CC[C@@H](NC(=O)c2cccnc2)[C@H](CO)O1)NCCN1CCCCC1	0	0	x	x	x	x	x
CC(C)CC#Cc1ccc2c(c1)O[C@@H](CN(C)C(=O)c1cccnc1)[C@H](C)CN([C@H](C)CO)S2(=O)=O	15	-2	75	x	x	x	x
COc1cccc(S(=O)(=O)N2CCCCN3[C@H](C2)[C@H](c2ccc(C#CC4CC4)cc2)[C@@H]3CO)c1	x	-1	72	x	x	x	x
C[C@H](CO)N1C[C@H](C)[C@H](CN(C)Cc2cccnc2)Oc2ncc(C#CCc3ccccc3)cc2C1=O	-4	7	71	x	x	x	x
O=C(N[C@@H]1CC[C@@H](CCNS(=O)(=O)Cc2ccccc2)O[C@@H]1CO)c1ccc2c(c1)OCO2	0	-1	6	x	x	x	x
N#C[C@@H]1[C@@H](c2ccc(-c3cccc(F)c3)cc2)[C@@H](CO)N1S(=O)(=O)c1cccc(F)c1	x	0	99*	99*	61	39*	66*
C[C@H](CO)N1C[C@H](C)[C@H](CN(C)S(=O)(=O)c2ccc(F)cc2)Oc2ccc(NC(=O)CCCCCC(=O)Nc3ccccc3N)cc2CC1=O	x	1	18	x	x	x	x
N#C[C@H]1[C@H](c2ccccc2-c2ccccc2F)[C@H](CO)N1C(=O)C1CC1	x	-1	x	x	x	x	x

Source: PubChem
